Compound activity as filed in PubChem BioAssay.
Compounds with a hit are over-represented: about 1.9% of the library has one in this group of screens.
LANA-H2A inh: blocks KSHV LANA binding to histone H2A/H2B; cell-free LANA-H2A/H2B peptide, fluorescence polarization; Q9QR71; AID 2629; inhibition, % (no concentration beside the values); 0.6% of 320,000 active; in the data active = inhibition mostly above about 10%, no sharp cut-off; inactive = mostly below about 6.7%
HDAC3 inh: human HDAC3 inhibition. recombinant HDAC3, fluorogenic peptide/trypsin coupled, fluorescence. AID 2718. O15379. inhibition, % at 8.3 µM. 0.15% of 320,000 active; in the data active = inhibition above about 26%, passing the limit was not always enough; inconclusive = no clear call, values can overlap the other calls
Runt-SMMHC FRET: Runt domain-CBFb-SMMHC interaction inhibition | Cerulean-Runt/Venus-CBFb-SMMHC FRET ratio 530/480, 1 h | inhibition, % at 20 µM | 0.74% of 220,000 active | AID 1434;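 active = mean inhibition across duplicate retests at 20 µM reaching about 50%, limit read from the data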;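 note: 0% = DMSO wells and 100% = wells with excess untagged CBFb-SMMHC; inhibitors lower the FRET ratio by blocking Runt binding to CBFb-SMMHC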
Target sequence (Q01196 whole entry, looked up, the tested form may be a part): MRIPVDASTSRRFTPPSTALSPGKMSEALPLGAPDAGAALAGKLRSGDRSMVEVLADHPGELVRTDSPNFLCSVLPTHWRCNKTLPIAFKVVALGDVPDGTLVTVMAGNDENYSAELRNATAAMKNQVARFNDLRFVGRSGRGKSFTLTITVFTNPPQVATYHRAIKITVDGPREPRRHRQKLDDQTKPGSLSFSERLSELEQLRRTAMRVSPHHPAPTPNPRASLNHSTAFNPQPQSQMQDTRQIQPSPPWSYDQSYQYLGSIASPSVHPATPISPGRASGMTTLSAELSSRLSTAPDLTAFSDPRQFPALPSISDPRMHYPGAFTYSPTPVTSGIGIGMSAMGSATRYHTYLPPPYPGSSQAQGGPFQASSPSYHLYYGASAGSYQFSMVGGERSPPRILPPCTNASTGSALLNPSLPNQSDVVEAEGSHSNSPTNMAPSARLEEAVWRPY
Target sequence (Q13951 whole entry, looked up, the tested form may be a part): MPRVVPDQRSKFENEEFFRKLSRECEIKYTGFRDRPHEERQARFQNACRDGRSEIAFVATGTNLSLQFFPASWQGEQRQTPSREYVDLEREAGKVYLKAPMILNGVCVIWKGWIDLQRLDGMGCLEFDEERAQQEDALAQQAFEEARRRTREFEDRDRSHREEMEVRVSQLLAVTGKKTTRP
Runt-CBFb FRET: Runt domain-CBFb interaction inhibition; Q01196+Q13951; Cerulean-Runt/Venus-CBFb FRET ratio 530/480, 1 h; inhibition, % at 20 µM; 0.46% of 220,000 active;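 active = inhibition over about 50% at 20 µM in the single-dose screen, limit read from the data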;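 note: 0% = DMSO wells and 100% = excess unlabeled CBFb competitor control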
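test system = Cerulean-tagged RUNX1 Runt domain (FRET donor) fusion protein | reagent = Venus-CBFb binding partner, 100 nM | incubation = protein complex preformed 1 h, compound exposure 1 h, room temperature, dark | detection = FRET fluorescence | read-out basis = loss of energy transfer signal | controls = 5 µM unlabeled CBFb as full-inhibition high control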
CaV13 FRET inh: Primary screen for inhibitors of IQ motif and Ca2+-dependent inactivation inhibitor domain binding in CACNA1D, Förster resonance energy transfer in living cells, … | 0.098% of 340,000 active | inhibition, % at 12.3 µM | AID 743397 | HEK cells, CFP/YFP FRET ICDI-IQ, plate reader, 10 min; percent FRET-ratio fall versus neutral wells;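 active = mean replicate inhibition of at least 30% and at least 1% of replicates passing that level; inconclusive = only one of the two criteria is met; inactive = neither criterion is met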;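 note: 0% = median of the neutral control wells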
RanGTP-Impb inh: inhibitors of RanGTP-importin-beta interaction, primary screen, biochemical, FRET, CFP-Ran, YFP-importin-beta, homogeneous | inhibition, % (concentration not given with the values) | 1.1% of 300,000 active | AID 2216 | cell-free CFP-Ran/YFP-importin-beta FRET ratio;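 active = more than half of the replicate wells show a fall in the fluorescence ratio signal beyond about 16%, limit read from the data, passing the limit was not always enough; inconclusive = exactly half of the replicate wells pass the set limit; inactive = fewer than half of replicates pass the limit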;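 note: 0% = DMSO wells and 100% = Ran loaded with GDP instead of GTP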
* = called active by the depositor; ? = inconclusive; . = no result given; + = active, no number.

SMILES	LANA-H2A inh	HDAC3 inh	Runt-SMMHC FRET	Runt-CBFb FRET	CaV13 FRET inh	RanGTP-Impb inh
Cc1ccc(/C=c2\sc3nc(-c4ccccc4Br)nn3c2=O)o1	4	8	1	25	-5	-1
O=C1CCc2cc(OCCCCc3nnnn3C3CCCCC3)ccc2N1	33*	2	6	-3	-5	5
CC1CN(S(=O)(=O)c2ccc(C(=O)Nc3sc4c(c3C(N)=O)CCN(C)C4)cc2)CC(C)O1 (stereo not given)	.	.	5	0	.	.
CCc1ccc(C(c2ccc(CC)cc2)C(Cl)Cl)cc1	24*	-7	.	.	.	.
COc1ccccc1/C=C/c1nc(S(=O)(=O)c2ccccc2)c(NCCN(C)C)o1	-6	0	.	.	-8	10
N#CC(c1ccc(Cl)cc1)(c1ncc(C(F)(F)F)cc1Cl)N1CCOCC1 (stereo not given)	-3	3	2	-2	-4	6
CCCN1C(=O)c2cc(C(=O)Nc3ccc(OC)cc3OC)ccc2C1Nc1ccc(OC)cc1OC (stereo not given)	3	0	0	-8	-4	?
CCCn1cnc2cc(NCc3cccc(OC)c3)ccc21	-3	-4	13	10	-11	24*
O=c1oc2c(CN3CCOCC3)c(O)ccc2c2c1CCC2	-4	-350	54*	21	-5	.
COc1ccc(C)cc1S(=O)(=O)Nc1ccccc1	-2	-4	-1	0	-4	7
CC(NCC(=O)Nc1cc(S(=O)(=O)N2CCOCC2)ccc1N1CCOCC1)c1ccco1 (stereo not given)	2	6	.	.	-8	.
Cc1c(CCC(=O)NCCCN2CCCC2=O)c(=O)oc2cc(O)ccc12	-6	-320	.	.	.	10
CC(C)(C)n1nc2c(c1NC(=O)c1ccc(F)c(F)c1)CS(=O)(=O)C2	1	-5	.	.	-6	4
Cc1ccc(S(=O)(=O)c2nc(-c3ccccc3F)oc2N2CC(C)OC(C)C2)cc1 (stereo not given)	59*	5	.	.	-5	1
CCOC(=O)N1CCC(NC(=O)CS(=O)Cc2nc(-c3ccccc3C)oc2C)CC1 (stereo not given)	-1	-2	.	.	-7	164*
CCCC(=O)Nc1ccc(-c2csc(NNC(C)=O)n2)cc1	0	6	0	2	-5	3
CC1C2CCC(C2)C1OC(=O)c1ccccc1C(=O)O (stereo not given)	.	.	.	.	-5	.
COc1cccc(-c2c3c([nH]c(=O)c2C#N)CCc2cc(OC)ccc2-3)c1	0	1	80*	89*	.	94*
NS(=O)(=O)c1ccc(CCNc2nn3c(-c4ccc(F)c(Cl)c4)cnc3s2)cc1	.	.	.	.	-7	.
COc1ccc(C2CC(c3ccccc3)=NN2c2ccc(C(N)=O)cc2)cc1 (stereo not given)	-1	-199	.	.	83*	11
COCCCOc1cc(NCc2ccccc2)c2ncn(C(C)C)c2c1	-1	2	.	.	122*	.
COc1cccc(N2C(=O)C3NN=C(C(=O)CN4C(=O)c5ccccc5C4=O)C3C2=O)c1 (stereo not given)	0	2	-5	1	-16	1
COC(=O)c1cc2cc(NS(=O)(=O)c3ccc(C)cc3)ccc2s1	2	9	-3	-1	-3	-5
CN1CCCc2cc3c(C(F)(F)F)cc(=O)oc3nc21	15	-3	42	12	-8	132*
O=C/C=C/c1coc2ccc3ccccc3c2c1=O	-2	-1	-4	1	-4	1
SMILES	LANA-H2A inh	HDAC3 inh	Runt-SMMHC FRET	Runt-CBFb FRET	CaV13 FRET inh	RanGTP-Impb inh
C/C=C(\C)C(=O)NCCN1C2=NC[C@@H](Cc3ccccc3)N2C[C@@H]1Cc1ccc(OC)cc1	2	-5	.	.	-10	1
Cn1c2ccccc2c(=O)c2ccc(Cl)cc21	.	.	.	.	3	.
COC(=O)c1ccc(OC(=O)c2ccco2)cc1	1	56*	-6	-3	-5	2
Cc1ccc(Cn2ccc(NC(=O)c3cc4nc(-c5ccco5)cc(C(F)(F)F)n4n3)n2)cc1	2	2	-21	.	-4	4
COC(=O)C1CCN(c2cc(=O)n(C3CCCCC3)c(=O)[nH]2)CC1	-2	-2	0	0	.	63*
O=C(O)c1cc(-c2ccc(/C=C3\NC(=O)N(c4ccc(Cl)cc4)C3=O)o2)ccc1Cl	10	-1	81*	18	-6	9
